Laboratory results taken from ChEMBL document CHEMBL1154181 (J Med Chem, 2009).

What was measured:
Assay type in all cases: functional
[1] = tested on: Mus musculus; test: Antinociceptive activity against radiant heat-induced nociception in icv dosed CD1 mouse assessed as increase in tail withdrawal latency measured after 15 to 120 mins postdose by tail flick test
Summary of the method: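 Male CD-1 mice anesthetized with ketamine-xylazine (80 + 10 mg/kg ip). Dosed into the right lateral ventricle (+2 mm ML, −0.3 mm AP to bregma, 2 mm depth). Tail flick with radiant heat, cut-off 15 s. Latency read at 15–120 min as %MPE.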

[2] = tested on: Mus musculus; test: Antinociceptive activity against radiant heat-induced nociception in po dosed CD1 mouse assessed as increase in tail withdrawal latency measured after 15 to 120 mins postdose by tail flick test
Summary of the method: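 Male CD-1 mice, 25–30 g; oral dosing. Radiant heat focused 3–4 cm from tail tip of hand-restrained mice; tail withdrawal latency recorded, cutoff 15 s at 15 V. Baseline = mean of three readings 15 min apart; latency at 15–120 min.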

[3] = tested on: Mus musculus; test: Antinociceptive activity against thermal nociception in po dosed CD1 mouse assessed as increase in latency period to elicit jumping or hind paw licking measured after 15 to 90 mins postdose by hot plate method

SMILES | ED50 [1] | ED50 [2] | ED50 [3]
C=Cc1c(C)nn(CCCN2CCN(c3ccc(OC)cc3)CC2)c(=O)c1N | 12.6 µg | – | –
C=Cc1c(C)nn(CCCN2CCN(C)CC2)c(=O)c1N | 8.7 µg | – | –
Cc1ccc(N2CCN(CCCn3nc(-c4ccccc4)c(-c4csc(C)n4)c(N)c3=O)CC2)cc1 | 48.3 µg | – | –
C=Cc1cnn(CCCN2CCN(c3ccc(C)cc3)CC2)c(=O)c1N | 25.1 µg | – | –
C=Cc1sc(=O)n(CCCN2CCN(c3ccc(C)cc3)CC2)c1C | 5.1 µg | – | –
Cc1ccc(N2CCN(CCn3nc(-c4ccccc4)c(-c4csc(C)n4)c(N)c3=O)CC2)cc1 | 25.1 µg | – | –
C=Cc1c(C)nn(C)c(=O)c1NCCN1CCN(c2ccc(C)cc2)CC1 | 24.1 µg | – | –
Cc1ccc(N2CCN(CCCn3nc(C)ccc3=O)CC2)cc1 | 13.8 µg | – | –
Cc1ccc(N2CCN(CCCn3nc(C)cc(N)c3=O)CC2)cc1 | 4.9 µg | – | –
Cc1ccc(N2CCN(CCCn3cc(-c4ccncc4)cc(N)c3=O)CC2)cc1 | 7.6 µg | – | –
Cc1ccc(N2CCN(CCn3nc(C)c(-c4ccn[nH]4)c(N)c3=O)CC2)cc1 | 16.9 µg | – | –
C=Cc1c(C)nn(CCN2CCN(c3ccc(OC)cc3)CC2)c(=O)c1N | 11.9 µg | – | –
CN1CC[C@]23c4c5ccc(O)c4O[C@H]2[C@@H](O)C=C[C@H]3[C@H]1C5 [MORPHINE] | 1.1 µg | 3.5 mg/kg | 6.9 mg/kg
C=Cc1c(C)nn(CCN2CCN(c3ccc(C)cc3)CC2)c(=O)c1N | 26.1 µg | – | –
C=Cc1c(C)nn(CCCN2CCN(c3cccc(OC)c3)CC2)c(=O)c1N | 72.6 µg | – | –
C=Cc1c(C)nn(CCCN2CCN(c3ccc(Cl)cc3)CC2)c(=O)c1N | 15.4 µg | – | –
C=Cc1c(C)nn(CCCN2CCC(C)CC2)c(=O)c1N | 26.4 µg | – | –
C=Cc1c(C)nn(CCCN2CCN(c3cccc(Cl)c3)CC2)c(=O)c1N | 23.7 µg | – | –
C=Cc1c(C)nn(CCCN2CCN(c3cccc(C)c3)CC2)c(=O)c1N | 51.55 µg | – | –
